The source made the active and inactive calls. The calls are words filed in the database; no cut-off is given here.
Experiments:
Neutrophil collagenase = Neutrophil collagenase (Homo sapiens, UniProt P22894); assay: Inhibition of human recombinant MMP-8 after 45 mins by fluorogenic assay
In short: (§1)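 Human recombinant enzymes in a fluorogenic activity assay. Test concentrations 0.01–10,000 nM, 45 min incubation. IC50 reported as mean SEM of at least three independent experiments.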

Collagenase 3 = Collagenase 3 (Homo sapiens, UniProt P45452); assay: Inhibition of human recombinant MMP-13 after 45 mins by fluorogenic assay; in short: as §1
[1] = target: T1, Interstitial collagenase (Homo sapiens) (UniProt P03956); assay: Inhibition of human recombinant MMP-1 at 10 uM after 45 mins by fluorogenic assay
T1 sequence (whole entry): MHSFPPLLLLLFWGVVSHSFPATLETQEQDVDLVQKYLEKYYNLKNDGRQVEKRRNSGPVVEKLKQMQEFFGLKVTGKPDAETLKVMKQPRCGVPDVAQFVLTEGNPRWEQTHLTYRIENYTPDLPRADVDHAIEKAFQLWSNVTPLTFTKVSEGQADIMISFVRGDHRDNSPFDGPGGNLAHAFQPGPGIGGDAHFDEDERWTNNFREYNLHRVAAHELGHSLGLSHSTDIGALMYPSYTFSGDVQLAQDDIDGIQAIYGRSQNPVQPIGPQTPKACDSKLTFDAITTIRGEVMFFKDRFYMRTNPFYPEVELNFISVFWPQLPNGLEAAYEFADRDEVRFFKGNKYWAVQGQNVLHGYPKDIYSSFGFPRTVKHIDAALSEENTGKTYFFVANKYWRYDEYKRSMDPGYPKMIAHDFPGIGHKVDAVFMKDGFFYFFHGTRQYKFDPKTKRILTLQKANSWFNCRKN

[2] = Metabolic stability in human duodenal fluid assessed as compound remaining at 6 hrs; format: ADME; settings: read-out: Stability
In short: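 Incubation at 37 °C in simulated human duodenal fluid. Remaining compound was measured by RP HPLC as a function of time.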

Chain of Neutrophil collagenase (P22894 whole entry): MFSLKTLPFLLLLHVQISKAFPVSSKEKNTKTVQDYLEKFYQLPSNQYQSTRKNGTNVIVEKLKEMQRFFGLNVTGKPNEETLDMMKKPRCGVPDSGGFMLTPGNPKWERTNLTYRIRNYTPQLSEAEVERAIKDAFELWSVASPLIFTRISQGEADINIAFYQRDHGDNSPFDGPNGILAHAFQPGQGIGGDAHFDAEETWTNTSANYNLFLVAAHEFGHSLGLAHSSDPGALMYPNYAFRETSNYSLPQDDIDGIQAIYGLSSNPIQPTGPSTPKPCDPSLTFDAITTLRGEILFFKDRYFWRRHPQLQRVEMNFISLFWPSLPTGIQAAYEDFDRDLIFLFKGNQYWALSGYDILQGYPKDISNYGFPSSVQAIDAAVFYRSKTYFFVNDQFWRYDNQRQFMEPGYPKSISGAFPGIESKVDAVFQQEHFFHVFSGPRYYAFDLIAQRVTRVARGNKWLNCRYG

Compound | IC50 (Neutrophil collagenase) [µM] | IC50 (Collagenase 3) [µM] | inhibition [1] | remaining at 6 h [2] [%]
O=C1NC(=O)C(c2ccc(Oc3ccccc3)cc2)(N2CCCN(C(=O)CCCCCCC(=O)N3CCCN(C4(c5ccc(Oc6ccccc6)cc5)C(=O)NC(=O)NC4=O)CC3)CC2)C(=O)N1 | 0.088 | 0.155 | inactive | 
O=C1NC(=O)C(c2ccc(Oc3ccccc3)cc2)(N2CCCN(C(=O)CCCCCCCCCCC(=O)N3CCCN(C4(c5ccc(Oc6ccccc6)cc5)C(=O)NC(=O)NC4=O)CC3)CC2)C(=O)N1 | 0.125 | 0.104 | inactive | 
O=C1NC(=O)C(c2ccc(Oc3ccccc3)cc2)(N2CCCN(C(=O)c3ccc(C(=O)N4CCCN(C5(c6ccc(Oc7ccccc7)cc6)C(=O)NC(=O)NC5=O)CC4)cc3)CC2)C(=O)N1 | 0.046 | 0.023 | inactive | 
O=C1NC(=O)C(c2ccc(Oc3ccccc3)cc2)(N2CCCN(C(=O)CCCCCCCCCCCCCCC(=O)N3CCCN(C4(c5ccc(Oc6ccccc6)cc5)C(=O)NC(=O)NC4=O)CC3)CC2)C(=O)N1 | 0.282 | 0.134 | inactive | 
O=C1NC(=O)C(c2ccc(Oc3ccccc3)cc2)(N2CCCN(C(=O)CCCCCCCC(=O)N3CCCN(C4(c5ccc(Oc6ccccc6)cc5)C(=O)NC(=O)NC4=O)CC3)CC2)C(=O)N1 | 0.098 | 0.044 | inactive | 
O=C1NC(=O)C(c2ccc(Oc3ccccc3)cc2)(N2CCCN(C(=O)CCCC(=O)N3CCCN(C4(c5ccc(Oc6ccccc6)cc5)C(=O)NC(=O)NC4=O)CC3)CC2)C(=O)N1 | 0.085 | 0.164 | inactive | > 50
CCCC(=O)N1CCCN(C2(c3ccc(Oc4ccccc4)cc3)C(=O)NC(=O)NC2=O)CC1 |  |  | inactive | 
CCCCCCCCCCCCCC(=O)N1CCCN(C2(c3ccc(Oc4ccccc4)cc3)C(=O)NC(=O)NC2=O)CC1 |  |  | inactive | 
O=C1NC(=O)C(c2ccc(Oc3ccccc3)cc2)(N2CCCN(C(=O)CCCCCCCCC(=O)N3CCCN(C4(c5ccc(Oc6ccccc6)cc5)C(=O)NC(=O)NC4=O)CC3)CC2)C(=O)N1 | 0.091 | 0.106 | inactive | 
O=C1NC(=O)C(c2ccc(Oc3ccccc3)cc2)(N2CCCN(C(=O)CCCCCC(=O)N3CCCN(C4(c5ccc(Oc6ccccc6)cc5)C(=O)NC(=O)NC4=O)CC3)CC2)C(=O)N1 | 0.117 | 0.648 | inactive | 
O=C1NC(=O)C(c2ccc(Oc3ccccc3)cc2)(N2CCCN(C(=O)CCCCC(=O)N3CCCN(C4(c5ccc(Oc6ccccc6)cc5)C(=O)NC(=O)NC4=O)CC3)CC2)C(=O)N1 | 0.06 | 0.023 | inactive | 
O=C1NC(=O)C(c2ccc(Oc3ccccc3)cc2)(N2CCCN(C(=O)CCC(=O)N3CCCN(C4(c5ccc(Oc6ccccc6)cc5)C(=O)NC(=O)NC4=O)CC3)CC2)C(=O)N1 | 0.044 | 0.011 | inactive | 
O=C1NC(=O)C(c2ccc(Oc3ccccc3)cc2)(N2CCCN(C(=O)CCCCCCCCCCCCC(=O)N3CCCN(C4(c5ccc(Oc6ccccc6)cc5)C(=O)NC(=O)NC4=O)CC3)CC2)C(=O)N1 | 0.217 | 0.07 | inactive | 
O=C1NC(=O)C(c2ccc(Oc3ccccc3)cc2)(N2CCCN(C(=O)CCCCCCCCCCCCCCCCCCCCC(=O)N3CCCN(C4(c5ccc(Oc6ccccc6)cc5)C(=O)NC(=O)NC4=O)CC3)CC2)C(=O)N1 | 0.162 | 0.225 | inactive | 
